Active and inactive are the calls of the source. The calls are words filed in the database; no cut-off is given here.
How the values were obtained:
[1] = test system: Mycobacterium tuberculosis; assay: Antimycobacterial activity against Mycobacterium tuberculosis Erdman harboring frameshift mutation in KatG at amino acid 6 assessed as reduction in colony forming units at 1 uM incubated for 13 days; type: functional, organism-based; conditions: time 13.0 day
Procedure, shortened: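 katG frameshift mutant grown to log phase in Sauton's medium, diluted to 5 × 10^7 CFU/mL, given 1 μM compound (imidazole salt in DMSO); IMD/DMSO vehicle controls. Incubated rolling at 37 °C. After 13 days, serial dilutions plated on 7H11 agar with ADC for CFU. Two experiments, each in duplicate; one-way ANOVA with Tukey's correction.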

[2] = test system: Mycobacterium tuberculosis; assay: Reversal of isoniazid resistance in Mycobacterium tuberculosis Erdman harboring frameshift mutation in KatG at amino acid 6 assessed as reduction in surviving bacteria by measuring reduction in colony forming units at 1 uM incubated for 13 days; type: functional, organism-based; conditions: time 13.0 day
[3] = test system: Mycobacterium tuberculosis; assay: Antimycobacterial activity against Mycobacterium tuberculosis Erdman harboring frameshift mutation in KatG at amino acid 6 assessed as reduction in colony forming units at […] incubated for 13 days (reference value: 9.07 x 10^9 CFU/mL); type: functional; conditions: dose 2.5 µg/ml; time 13 day

SMILES | Activity [1] | Activity [2] | Activity [3]
O=C(O)C1CSc2c(C3CC3)c(-c3cc(-c4ccc5ccccc5c4)no3)cc(=O)n21.c1c[nH]cn1 (racemic) | inactive | Active | –
O=C(O)C1CSc2c(C3CC3)c(Cc3cccc4ccccc34)cc(=O)n21.c1c[nH]cn1 (racemic) | inactive | inactive | –
NNC(=O)c1ccncc1 [ISONIAZID] | – | – | 8.09 10^8CFU/ml

Source: ChEMBL document CHEMBL5360619
